What was measured:
[1] = system: Leukotriene B4 receptor 1 (Cavia porcellus); experiment: Inhibition of [3H]LTB4 binding to Leukotriene B4 receptor in the guinea pig spleen membranes at a dose of 10 uM; conditions: Membrane
[2] = target: Leukotriene B4 receptor 1 (Homo sapiens, UniProt Q15722); experiment: Inhibition of [3H]LTB4 binding to Leukotriene B4 receptor in the human polymorphonuclear leukocytes
Procedure, shortened: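 Human blood PMNs were isolated by dextran T500 sedimentation, Ficoll-Hypaque centrifugation and hypotonic lysis. Cells were suspended in Hanks' solution with 5 mmol/L HEPES and 1 g/L ovalbumin, then incubated on ice for 15 min with 0.5 nmol/L [3H]LTB4 and competitor. Samples were filtered on GF/C, washed and counted. Nonspecific binding was defined with 1000-fold unlabeled LTB4. IC50 was read graphically; mean of three replicates.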

Chain of Leukotriene B4 receptor 1 (Q15722 whole entry): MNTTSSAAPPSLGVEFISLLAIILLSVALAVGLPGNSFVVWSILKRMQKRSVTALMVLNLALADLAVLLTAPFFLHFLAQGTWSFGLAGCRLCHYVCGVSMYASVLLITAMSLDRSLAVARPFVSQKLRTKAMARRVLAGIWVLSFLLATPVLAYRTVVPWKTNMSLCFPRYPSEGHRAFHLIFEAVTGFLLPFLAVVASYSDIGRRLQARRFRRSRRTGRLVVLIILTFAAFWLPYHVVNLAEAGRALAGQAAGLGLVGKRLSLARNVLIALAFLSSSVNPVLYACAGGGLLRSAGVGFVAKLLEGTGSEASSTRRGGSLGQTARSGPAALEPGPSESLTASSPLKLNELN

SMILES | inhibition [1] [%] | IC50 [2] [nM]
CC(C)(CCCCNc1cc(-c2ccccc2)c2ccccc2n1)C(=O)O | 0 | –
OCCCCCCOc1cc(-c2ccccc2)c2ccccc2n1 | 14 | –
O=C(O)CCCCOc1cc(-c2ccccc2)c2ccccc2n1 | 0 | –
O=C(O)CCCCCOc1cc(-c2ccc(Cl)cc2)c2ccccc2n1 | – | 150
O=C(CCCCCOc1cc(-c2ccccc2)c2ccccc2n1)N1CCCC1 | 12 | –
CC(C)(CCCCOc1cc(-c2ccc(Cl)cc2)c2ccccc2n1)c1nnn[nH]1 | – | 50
COc1ccccc1-c1cc(OCCCCC(C)(C)C(=O)O)nc2ccccc12 | 36 | –
CC(C)(CCCCSc1cc(-c2ccccc2)c2ccccc2n1)C(=O)O | 33 | –
CC(C)(CCCCOc1cc(-c2ccc(N)cc2)c2ccccc2n1)C(=O)O | – | 250
O=C(O)CCCCCCc1cc(-c2ccccc2)c2ccccc2n1 | 34 | –
Cc1ccc(-c2cc(OCCCCC(C)(C)C(=O)O)nc3ccccc23)cc1 | – | 100
COc1ccc(/C=C/CCCCOc2ccc(C(=O)c3cccc(C(=O)O)c3)cc2CCC(=O)O)cc1 | – | 3.5
CC(C)(CCCCOc1cc(-c2ccccc2)c2ccccc2n1)C(=O)O | – | 4000
O=C(O)CCCC/C=C/c1cc(-c2ccccc2)c2ccccc2n1 | 27 | –
CC(=O)Nc1ccc(-c2cc(OCCCCC(C)(C)C(=O)O)nc3ccccc23)cc1 | 23 | –

From ChEMBL document CHEMBL1126259, “omega-[(4-Phenyl-2-quinolyl)oxy]alkanoic acid derivatives: a new family of potent LTB4 antagonists” (J Med Chem, 1992)
